PMC6331009 (Chemosphere, 2017)
Like-named read-outs stand apart in the source and are kept apart here.

Assays:
Format in all cases: biochemical
UGT1A7 [1] = target: T1, UGT1A7 (Homo sapiens, UniProt Q9HAW7); test: 4-MU glucuronidation, UPLC-UV, Lineweaver-Burk slope replot
T1 sequence (Q9HAW7 26-530): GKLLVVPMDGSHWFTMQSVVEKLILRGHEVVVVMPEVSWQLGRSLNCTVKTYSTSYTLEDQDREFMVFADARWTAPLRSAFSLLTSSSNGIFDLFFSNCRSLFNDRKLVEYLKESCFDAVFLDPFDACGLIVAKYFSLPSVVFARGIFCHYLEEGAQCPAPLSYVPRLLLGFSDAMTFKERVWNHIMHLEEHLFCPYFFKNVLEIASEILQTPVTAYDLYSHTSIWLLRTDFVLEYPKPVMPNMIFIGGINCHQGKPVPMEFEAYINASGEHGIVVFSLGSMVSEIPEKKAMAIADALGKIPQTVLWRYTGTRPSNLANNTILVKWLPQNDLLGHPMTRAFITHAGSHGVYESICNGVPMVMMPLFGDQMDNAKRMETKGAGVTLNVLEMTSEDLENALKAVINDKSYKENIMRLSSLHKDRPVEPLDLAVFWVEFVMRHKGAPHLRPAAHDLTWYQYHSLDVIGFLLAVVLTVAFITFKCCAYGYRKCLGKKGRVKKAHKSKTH
How it was run: (§1)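 Recombinant human UGT isoform expressed in insect cells. 4-MU was varied, with or without test compound at levels giving 20%, 40%, 60% and 80% inhibition. After 5 min at 37 °C, 5 mM UDPGA was added; reactions ran 30–120 min. Glucuronide was quantified by UPLC-UV at 316 nm against a 7-hydroxycoumarin internal standard, with points as duplicate means. Inhibition type came from Lineweaver-Burk plots, and Ki from a replot of slopes against inhibitor concentration.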

UGT1A9 [2] = target: T2, UGT1A9 (Homo sapiens, UniProt O60656); test: 4-MU glucuronidation, UPLC-UV, dose response
T2 sequence (O60656 26-530): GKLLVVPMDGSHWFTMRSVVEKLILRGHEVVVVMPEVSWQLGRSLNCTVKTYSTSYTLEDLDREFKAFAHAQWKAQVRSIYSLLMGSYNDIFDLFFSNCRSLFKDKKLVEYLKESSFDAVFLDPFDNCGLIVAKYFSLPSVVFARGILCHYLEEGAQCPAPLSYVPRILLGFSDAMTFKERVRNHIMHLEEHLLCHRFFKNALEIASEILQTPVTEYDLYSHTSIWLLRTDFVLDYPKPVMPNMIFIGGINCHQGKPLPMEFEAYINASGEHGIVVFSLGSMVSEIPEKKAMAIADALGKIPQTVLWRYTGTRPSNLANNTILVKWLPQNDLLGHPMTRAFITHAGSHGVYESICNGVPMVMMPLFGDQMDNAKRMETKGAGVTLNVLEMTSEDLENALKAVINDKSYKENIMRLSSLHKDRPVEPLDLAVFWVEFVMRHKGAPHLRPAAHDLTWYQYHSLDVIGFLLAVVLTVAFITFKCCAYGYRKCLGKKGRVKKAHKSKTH
How it was run: (§2)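 Recombinant human UGT isoform expressed in baculovirus-infected insect cells. Test compound at 0, 0.5, 1, 5, 10, 20, 40, 60, 80 and 100 µM, with no-compound controls. After 5 min preincubation at 37 °C, 5 mM UDPGA was added to start the reaction. Reactions were stopped at 30–120 min with acetonitrile containing 7-hydroxycoumarin internal standard. 4-MU glucuronide was measured by C18 UPLC with UV at 316 nm as the peak-area ratio to internal standard. Two independent experiments in duplicate.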

UGT1A6 [3] = target: T3, UGT1A6 (Homo sapiens, UniProt P19224); test: 4-MU glucuronidation, UPLC-UV, dose response
T3 sequence (P19224 27-532): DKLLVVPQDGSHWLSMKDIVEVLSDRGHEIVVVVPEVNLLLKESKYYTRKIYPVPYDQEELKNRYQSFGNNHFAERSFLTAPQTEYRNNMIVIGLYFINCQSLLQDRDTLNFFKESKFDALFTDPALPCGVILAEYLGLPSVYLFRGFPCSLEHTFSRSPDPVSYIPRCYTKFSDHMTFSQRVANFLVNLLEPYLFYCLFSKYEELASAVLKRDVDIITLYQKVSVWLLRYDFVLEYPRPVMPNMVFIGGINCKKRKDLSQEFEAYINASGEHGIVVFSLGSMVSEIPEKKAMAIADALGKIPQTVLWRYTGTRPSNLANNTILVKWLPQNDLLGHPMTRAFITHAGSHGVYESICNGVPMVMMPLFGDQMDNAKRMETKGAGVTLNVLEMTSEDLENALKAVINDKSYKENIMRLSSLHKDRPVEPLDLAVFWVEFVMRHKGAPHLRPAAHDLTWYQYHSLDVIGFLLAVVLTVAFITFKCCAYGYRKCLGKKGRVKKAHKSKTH
How it was run: as §2

UGT1A7 [4] = target: T1, UGT1A7; test: 4-MU glucuronidation, UPLC-UV, dose response
How it was run: as §2

UGT1A9 [5] = target: T2, UGT1A9; test: 4-MU glucuronidation, UPLC-UV, Lineweaver-Burk slope replot
How it was run: as §1

UGT1A6 [6] = target: T3, UGT1A6; test: as above
How it was run: as §1

UGT2B4 [7] = target: T4, UGT2B4 (Homo sapiens, UniProt P06133); test: as above
T4 sequence (P06133 24-528): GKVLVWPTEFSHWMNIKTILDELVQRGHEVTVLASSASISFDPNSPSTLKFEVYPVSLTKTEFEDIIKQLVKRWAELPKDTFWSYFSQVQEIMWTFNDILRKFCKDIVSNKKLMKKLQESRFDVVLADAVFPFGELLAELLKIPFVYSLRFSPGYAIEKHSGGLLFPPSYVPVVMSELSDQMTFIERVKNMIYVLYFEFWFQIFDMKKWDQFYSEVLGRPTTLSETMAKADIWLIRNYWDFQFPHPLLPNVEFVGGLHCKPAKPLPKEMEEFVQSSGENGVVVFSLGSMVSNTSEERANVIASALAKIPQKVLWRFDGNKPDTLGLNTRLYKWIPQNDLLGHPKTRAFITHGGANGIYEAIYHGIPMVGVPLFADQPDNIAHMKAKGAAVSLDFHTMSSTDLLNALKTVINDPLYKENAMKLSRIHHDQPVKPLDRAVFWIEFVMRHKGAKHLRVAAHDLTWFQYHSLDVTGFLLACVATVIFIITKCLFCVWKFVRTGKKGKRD
How it was run: as §1

UGT2B4 [8] = target: T4, UGT2B4; test: 4-MU glucuronidation, UPLC-UV, dose response
How it was run: as §2

[9] = competitive, 4-MU varied, UDPGA 5 mM, MgCl2 5 mM, Tris-HCl pH 7.4, 37 °C
[10] = competitive, 4-MU 30 μM, UDPGA 5 mM, MgCl2 5 mM, Tris-HCl pH 7.4, 37 °C

Row | SMILES | IC50 (UGT1A9 [2]) | Ki (UGT1A9 [5]) | Ki (UGT2B4 [7]) | IC50 (UGT2B4 [8]) | IC50 (UGT1A9 [2]; [10]) | Ki (UGT1A9 [5]; [9]) | further results
1 | CCCCOCCOC(=O)c1ccccc1C(=O)OCCOCCCC [BBOP] | 28.3 µM | 73.7 µM |  |  |  |  | Ki (UGT1A7 [1]): 23.6 µM; IC50 (UGT1A6 [3]): 35.1 µM; IC50 (UGT1A7 [4]): 18.2 µM; Ki (UGT1A6 [6]): 15.5 µM
2 | CCCCOC(=O)c1ccccc1C(=O)OCc1ccccc1 [BBZP] | 5.54 µM | 0.84 µM | 7.23 µM | 13.8 µM |  |  | Ki (UGT1A7 [1]): 12.2 µM; IC50 (UGT1A6 [3]): 53.2 µM; IC50 (UGT1A7 [4]): 19.5 µM; Ki (UGT1A6 [6]): 52.3 µM
3 | C=CCOC(=O)c1ccccc1C(=O)OCC=C [DAP] |  |  |  |  |  |  | Ki (UGT2B4 [7]; [9]): 6.73 µM; IC50 (UGT2B4 [8]; competitive, 4-MU 1000 μM, UDPGA 5 mM, MgCl2 5 mM, Tris-HCl pH 7.4, 37 °C): 14.3 µM
4 | CCCCOC(=O)c1ccccc1C(=O)OCCCC [DBP] | 17.6 µM | 22.8 µM | 4.93 µM | 11.9 µM |  |  | 
5 | O=C(OC1CCCCC1)c1ccccc1C(=O)OC1CCCCC1 [DCHP] |  |  |  |  | 1.46 µM | 1.07 µM | 
6 | CCCCCCOC(=O)c1ccccc1C(=O)OCCCCCC [DHP] |  |  |  |  | 25.4 µM | 0.58 µM | 
7 | COCCOC(=O)c1ccccc1C(=O)OCCOC [DMEP] |  |  |  |  | 18.2 µM | 4.51 µM | 
8 | CCCCCOC(=O)c1ccccc1C(=O)OCCCCC [DPP] | 18.5 µM | 1.74 µM |  |  |  |  | 
9 | CC(C)COC(=O)c1ccccc1C(=O)OCC(C)C [DiBP] | 7.03 µM | 2.79 µM | 6.79 µM | 5.89 µM |  |  | 
10 | CC(C)CCOC(=O)c1ccccc1C(=O)OCCC(C)C [DiPP] | 14.7 µM | 5.61 µM |  |  |  |  | 
